How the values were obtained:
[1] = target: T1, Prostaglandin E2 receptor EP1 subtype (Homo sapiens, UniProt P34995); assay: Antagonist activity at human EP1 expressed in CHOK1 cells receptor assessed as inhibition of intracellular calcium mobilization by FLIPR assay; format: functional, cell-based, CHO-K1
T1 sequence (P34995 whole entry): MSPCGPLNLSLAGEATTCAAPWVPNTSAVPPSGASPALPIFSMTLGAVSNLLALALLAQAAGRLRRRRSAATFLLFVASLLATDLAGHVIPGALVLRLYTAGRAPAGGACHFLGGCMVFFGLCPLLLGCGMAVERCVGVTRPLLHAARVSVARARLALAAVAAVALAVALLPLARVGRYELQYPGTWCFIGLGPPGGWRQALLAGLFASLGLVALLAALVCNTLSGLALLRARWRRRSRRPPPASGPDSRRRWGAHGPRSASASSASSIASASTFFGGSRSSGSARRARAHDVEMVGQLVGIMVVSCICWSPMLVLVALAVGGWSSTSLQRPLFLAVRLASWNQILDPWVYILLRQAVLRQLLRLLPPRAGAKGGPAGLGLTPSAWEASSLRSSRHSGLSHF
Method in brief: (§1)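 Stable EP1- or EP3-transfected CHO-K1 whole cells loaded with calcium-sensitive dye Fluo-3; inhibition of PGE2-evoked intracellular Ca2+ mobilisation read on a fluorimetric imaging plate reader (FLIPR). IC50s converted to pKi. Means of at least two experiments unless specified.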

[2] = target: T1, Prostaglandin E2 receptor EP1 subtype; assay: Displacement of [3H]PGE2 from EP1 expressed in CHO cells; format: cell-based
Method in brief: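 Membranes from stable EP1-transfected CHO-K1 cells incubated with compound and [3H]-PGE2 (3 nM final) for 30 min at 30 °C. Bound radioactivity counted by liquid scintillation. Means of at least four experiments.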

[3] = target: T1, Prostaglandin E2 receptor EP1 subtype; assay: Antagonist activity at human EP1 receptor expressed in CHO cells receptor by […] reporter gene assay; format: functional, cell-based; conditions: read-out: pA2 (converted)
Method in brief: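 CHO cells stably co-transfected with NFAT reporter gene and human EP1 (pCIN3) were quiesced 24 h before assay. PGE2 concentration-response curves run without antagonist and with five antagonist concentrations, 4 h incubation, luciferase readout. Dose ratios from PGE2 EC50s; log(dose ratio − 1) vs log[antagonist] fitted by linear regression to give pA2 and slope.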

[4] = target: T2, Prostaglandin E2 receptor EP3 subtype (Homo sapiens, UniProt P43115); assay: Antagonist activity at human EP3 expressed in CHOK1 cells receptor assessed as inhibition intracellular calcium mobilization by FLIPR assay; format: functional, cell-based, CHO-K1; method in brief: as §1
T2 sequence (P43115 whole entry): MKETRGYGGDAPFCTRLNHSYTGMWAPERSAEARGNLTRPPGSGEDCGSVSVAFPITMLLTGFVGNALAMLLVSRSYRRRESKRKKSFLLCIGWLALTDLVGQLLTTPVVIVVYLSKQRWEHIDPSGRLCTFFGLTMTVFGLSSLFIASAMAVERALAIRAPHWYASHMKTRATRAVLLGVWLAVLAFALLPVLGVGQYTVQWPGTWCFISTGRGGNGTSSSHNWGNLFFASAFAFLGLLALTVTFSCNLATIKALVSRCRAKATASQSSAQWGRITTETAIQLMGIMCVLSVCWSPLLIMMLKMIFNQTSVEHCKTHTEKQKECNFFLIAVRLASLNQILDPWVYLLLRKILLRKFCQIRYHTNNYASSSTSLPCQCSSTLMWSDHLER

[5] = species on record: Homo sapiens; assay: Selectivity for EP1 receptor over EP3 receptor
[6] = target: T3, Thromboxane A2 receptor (Homo sapiens, UniProt P21731); assay: Inhibition of TP receptor
T3 sequence (P21731 whole entry): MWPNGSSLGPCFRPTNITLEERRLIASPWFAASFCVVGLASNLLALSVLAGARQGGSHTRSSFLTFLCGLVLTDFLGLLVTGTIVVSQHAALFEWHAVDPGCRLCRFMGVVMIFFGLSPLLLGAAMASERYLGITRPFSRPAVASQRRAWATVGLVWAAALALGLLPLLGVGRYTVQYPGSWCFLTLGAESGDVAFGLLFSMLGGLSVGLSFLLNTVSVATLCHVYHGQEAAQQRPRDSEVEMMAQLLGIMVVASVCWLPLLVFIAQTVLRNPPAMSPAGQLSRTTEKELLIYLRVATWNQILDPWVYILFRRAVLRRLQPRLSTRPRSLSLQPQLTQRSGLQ

[7] = target: Prostaglandin F2-alpha receptor (Homo sapiens, UniProt P43088); assay: Inhibition of FP receptor
[8] = target: T4, Cytochrome P450 1A2 (Homo sapiens, UniProt P05177); assay: Inhibition of CYP1A2; format: ADME
T4 sequence (P05177 whole entry): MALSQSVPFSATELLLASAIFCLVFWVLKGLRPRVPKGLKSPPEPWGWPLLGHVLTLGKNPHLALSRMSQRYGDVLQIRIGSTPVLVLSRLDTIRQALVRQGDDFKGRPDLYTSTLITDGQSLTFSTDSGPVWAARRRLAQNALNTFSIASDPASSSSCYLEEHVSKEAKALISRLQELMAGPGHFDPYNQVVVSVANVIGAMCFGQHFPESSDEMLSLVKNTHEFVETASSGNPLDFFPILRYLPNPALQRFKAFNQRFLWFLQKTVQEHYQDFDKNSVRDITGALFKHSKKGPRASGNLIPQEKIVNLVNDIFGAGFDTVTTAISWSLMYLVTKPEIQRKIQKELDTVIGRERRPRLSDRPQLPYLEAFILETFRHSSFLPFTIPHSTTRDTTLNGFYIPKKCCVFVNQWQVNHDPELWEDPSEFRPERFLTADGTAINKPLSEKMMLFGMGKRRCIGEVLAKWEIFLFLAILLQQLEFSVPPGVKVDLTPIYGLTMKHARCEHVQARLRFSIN

[9] = target: Cytochrome P450 2C9 (Homo sapiens, UniProt P11712); assay: Inhibition of CYP2C9; format: ADME
[10] = target: Cytochrome P450 2C19 (Homo sapiens, UniProt P33261); assay: Inhibition of CYP2C19; format: ADME
[11] = target: Cytochrome P450 2D6 (Homo sapiens, UniProt P10635); assay: Inhibition of CYP2D6; format: ADME
[12] = target: Cytochrome P450 3A4 (Homo sapiens, UniProt P08684); assay: Inhibition of CYP3A4; format: ADME
Cytochrome P450 3A4, sequence (P08684 whole entry): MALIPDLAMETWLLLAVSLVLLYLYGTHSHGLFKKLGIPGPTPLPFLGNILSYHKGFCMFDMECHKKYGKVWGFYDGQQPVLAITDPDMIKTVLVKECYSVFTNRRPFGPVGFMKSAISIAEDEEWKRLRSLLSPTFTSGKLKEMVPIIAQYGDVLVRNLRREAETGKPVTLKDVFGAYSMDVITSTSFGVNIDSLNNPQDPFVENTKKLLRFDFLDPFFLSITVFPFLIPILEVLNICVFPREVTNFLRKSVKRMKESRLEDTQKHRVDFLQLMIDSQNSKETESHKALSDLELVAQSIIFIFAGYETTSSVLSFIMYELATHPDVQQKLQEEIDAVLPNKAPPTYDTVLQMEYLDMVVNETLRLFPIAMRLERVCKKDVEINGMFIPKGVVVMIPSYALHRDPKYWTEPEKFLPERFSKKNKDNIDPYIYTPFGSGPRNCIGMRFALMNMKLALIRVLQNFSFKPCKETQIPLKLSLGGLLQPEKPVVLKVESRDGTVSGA

Cytochrome P450 2C19, sequence (P33261 whole entry): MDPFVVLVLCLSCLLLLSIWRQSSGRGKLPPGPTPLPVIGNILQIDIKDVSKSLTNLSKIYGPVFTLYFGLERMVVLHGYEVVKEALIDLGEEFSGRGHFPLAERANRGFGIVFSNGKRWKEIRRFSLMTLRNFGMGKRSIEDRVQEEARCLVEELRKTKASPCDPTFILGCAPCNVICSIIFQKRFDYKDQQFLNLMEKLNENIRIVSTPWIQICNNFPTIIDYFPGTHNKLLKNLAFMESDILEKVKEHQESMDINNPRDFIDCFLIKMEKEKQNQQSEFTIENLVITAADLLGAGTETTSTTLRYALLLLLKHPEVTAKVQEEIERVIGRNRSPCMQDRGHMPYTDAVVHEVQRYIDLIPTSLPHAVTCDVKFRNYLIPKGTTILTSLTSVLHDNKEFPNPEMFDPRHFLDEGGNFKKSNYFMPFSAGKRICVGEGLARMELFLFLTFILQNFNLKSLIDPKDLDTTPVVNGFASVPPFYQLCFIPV
Cytochrome P450 2D6, sequence (P10635 whole entry): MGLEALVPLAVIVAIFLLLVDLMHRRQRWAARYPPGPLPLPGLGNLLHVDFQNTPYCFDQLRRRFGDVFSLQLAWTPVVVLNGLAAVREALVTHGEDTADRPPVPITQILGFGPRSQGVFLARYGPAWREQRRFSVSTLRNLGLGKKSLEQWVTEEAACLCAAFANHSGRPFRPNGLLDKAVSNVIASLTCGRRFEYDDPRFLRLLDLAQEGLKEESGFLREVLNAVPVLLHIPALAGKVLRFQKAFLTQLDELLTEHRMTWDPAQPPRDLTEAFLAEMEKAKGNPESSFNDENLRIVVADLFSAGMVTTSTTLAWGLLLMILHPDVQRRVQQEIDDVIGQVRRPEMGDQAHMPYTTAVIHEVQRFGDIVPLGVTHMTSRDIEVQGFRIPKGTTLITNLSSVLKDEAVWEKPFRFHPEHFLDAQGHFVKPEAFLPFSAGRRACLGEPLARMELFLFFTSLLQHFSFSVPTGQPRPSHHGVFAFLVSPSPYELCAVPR
Cytochrome P450 2C9, sequence (P11712 whole entry): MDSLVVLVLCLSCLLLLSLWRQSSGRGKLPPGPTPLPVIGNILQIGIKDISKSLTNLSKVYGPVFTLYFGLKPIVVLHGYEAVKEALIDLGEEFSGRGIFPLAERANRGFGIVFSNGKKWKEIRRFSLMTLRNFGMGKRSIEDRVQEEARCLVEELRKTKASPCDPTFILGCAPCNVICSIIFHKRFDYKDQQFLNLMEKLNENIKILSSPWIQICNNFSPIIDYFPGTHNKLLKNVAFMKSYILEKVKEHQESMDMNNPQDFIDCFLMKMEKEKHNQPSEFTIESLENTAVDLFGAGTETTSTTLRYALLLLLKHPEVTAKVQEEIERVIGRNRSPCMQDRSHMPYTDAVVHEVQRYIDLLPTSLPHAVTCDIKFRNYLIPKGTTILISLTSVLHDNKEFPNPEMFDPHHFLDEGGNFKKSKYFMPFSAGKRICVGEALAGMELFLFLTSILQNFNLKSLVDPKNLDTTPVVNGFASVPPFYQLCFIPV
Prostaglandin F2-alpha receptor, sequence (P43088 whole entry): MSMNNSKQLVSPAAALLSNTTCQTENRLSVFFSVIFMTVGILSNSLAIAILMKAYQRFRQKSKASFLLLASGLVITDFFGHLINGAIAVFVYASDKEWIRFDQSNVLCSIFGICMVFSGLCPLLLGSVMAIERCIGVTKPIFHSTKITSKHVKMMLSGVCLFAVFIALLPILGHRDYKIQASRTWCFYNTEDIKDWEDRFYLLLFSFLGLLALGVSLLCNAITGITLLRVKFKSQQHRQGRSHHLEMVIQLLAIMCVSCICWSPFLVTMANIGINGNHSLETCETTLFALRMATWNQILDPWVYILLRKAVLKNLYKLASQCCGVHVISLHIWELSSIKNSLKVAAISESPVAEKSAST

| Structure (SMILES) | Ki [1] [µM] | also measured |
| --- | --- | --- |
| CCc1ccccc1N(CC(=O)NCCc1ccc(OC)c(OC)c1)S(=O)(=O)c1cccc(OC(F)(F)F)c1 | 0.708 |  |
| CCc1ccccc1N(CC(=O)NCc1cccc(OC(F)(F)F)c1)S(=O)(=O)c1ccc(C)cc1 | 0.427 |  |
| COc1ccc(CCNC(=O)CN(c2ccccc2C)S(=O)(=O)c2ccc(C)cc2)c(F)c1OC | 0.0661 |  |
| CCn1nccc1N(CC(=O)NCc1ccc(Cl)cc1)S(=O)(=O)c1ccc(C)cc1 | 0.0724 | Ki [2]: 0.158 µM |
| Cc1ccc(S(=O)(=O)N(CC(=O)NCCc2ccc(NS(C)(=O)=O)cc2)c2ccccc2C)cc1 | 0.0891 |  |
| CCc1ccccc1N(CC(=O)NCc1ccccc1OC)S(=O)(=O)c1ccc(C)cc1 | 1.07 |  |
| CCc1ccccc1N(CC(=O)NCCc1ccc(OC)c(OC)c1)S(=O)(=O)c1ccc(C)cc1 | 0.0135 | Kb [3]: 0.00501 µM |
| COc1ccc(CCNC(=O)CN(c2cccc(C)c2)S(=O)(=O)c2ccc(C)cc2)cc1OC | 0.0617 |  |
| COc1ccc(CCNC(=O)CN(c2cccc(Cl)c2)S(=O)(=O)c2ccc(C)cc2)cc1OC | 0.0617 |  |
| COc1ccc(CCNC(=O)CN(c2ccccc2C)S(=O)(=O)c2ccc(C)cc2)cc1 | 0.17 |  |
| Cc1ccc(S(=O)(=O)N(CC(=O)NCCc2ccc(Cl)cc2)c2ccccc2C)cc1 | 0.661 |  |
| CCc1ccccc1N(CC(=O)NCc1cccc(OC)c1)S(=O)(=O)c1ccc(C)cc1 | 0.138 | Ki [2]: 0.0794 µM |
| COc1ccc(N(CC(=O)NCCc2ccc(OC)c(OC)c2)S(=O)(=O)c2ccc(C)cc2)cc1 | > 1.58 |  |
| Cc1ccc(S(=O)(=O)N(CC(=O)NCc2ccc(Cl)cc2)c2ccc(C)cn2)cc1 | > 1.45 | Ki [2]: > 1 µM |
| Cc1ccc(S(=O)(=O)N(CC(=O)NCc2ccc(Cl)cc2)c2ncccc2C)cc1 | > 1.45 | Ki [2]: 0.794 µM |
| CCc1ccccc1N(CC(=O)NCCc1ccc(OC)c(OC)c1)S(=O)(=O)c1ccc(C(F)(F)F)cc1 | 0.0191 |  |
| CCc1ccccc1N(CC(=O)NCCc1ccc(OC)c(OC)c1)S(=O)(=O)c1ccc(C#N)cc1 | 0.0316 |  |
| CCc1ccccc1N(CC(=O)NCc1ccc(Br)cc1)S(=O)(=O)c1ccc(C)cc1 | 0.0229 |  |
| CCc1ccccc1N(CC(=O)NCCc1ccc(OC)c(OC)c1)S(=O)(=O)c1cccc(C#N)c1 | 0.24 |  |
| Cc1ccc(S(=O)(=O)N(CC(=O)NCc2ccc(Cl)cc2)c2ccccn2)cc1 | > 1.45 | Ki [2]: > 1 µM |
| CCc1ccccc1N(CC(=O)NCc1ccccc1)S(=O)(=O)c1ccc(C)cc1 | 0.224 | Ki [2]: 0.0631 µM |
| COc1ccc(CCNC(=O)CN(c2cccc(C(F)(F)F)c2)S(=O)(=O)c2ccc(C)cc2)cc1OC | 0.0309 |  |
| COc1ccc(CCNC(=O)CN(c2ccccc2C)S(=O)(=O)c2ccccc2)cc1OC | 0.741 |  |
| COc1ccc(CCNC(=O)CN(c2ccc(Br)cc2)S(=O)(=O)c2ccc(C)cc2)cc1OC | > 3.8 |  |
| Cc1ccc(S(=O)(=O)N(CC(=O)NCCc2cccc(O)c2)c2ccccc2C)cc1 | 0.204 |  |
| CCc1ccccc1N(CC(=O)NCCc1ccc(OC)c(OC)c1)S(=O)(=O)c1ccccc1C | 0.166 |  |

| Structure (SMILES) | Ki [1] [µM] | also measured |
| --- | --- | --- |
| COc1ccc(CCNC(=O)CN(c2cccc(Br)c2)S(=O)(=O)c2ccc(C)cc2)cc1OC | 0.0347 |  |
| CCc1ccccc1N(CC(=O)NCc1ccc(OC)c(OC)c1)S(=O)(=O)c1ccc(C)cc1 | 0.282 | Ki [2]: 0.0251 µM |
| CCc1ccccc1N(CC(=O)NCCc1ccc(OC)c(OC)c1)S(=O)(=O)c1ccc(Br)cc1 | 0.0288 |  |
| CCc1ccccc1N(CC(=O)NCCc1ccc(OC)c(OC)c1)S(=O)(=O)c1ccc(OC(F)(F)F)cc1 | 0.0692 |  |
| CCc1ccccc1N(CC(=O)NCc1ccccc1F)S(=O)(=O)c1ccc(C)cc1 | 0.135 |  |
| COc1ccc(CCNC(=O)CN(c2ccc(Cl)cc2)S(=O)(=O)c2ccc(C)cc2)cc1OC | 1.29 |  |
| CCc1ccccc1N(CC(=O)NCCc1ccc(OC)c(OC)c1)S(=O)(=O)c1ccc(OC)cc1 | 0.17 |  |
| COc1ccc(CCNC(=O)CN(c2ccc(C)cc2)S(=O)(=O)c2ccc(C)cc2)cc1OC | > 1.12 |  |
| Cc1ccc(S(=O)(=O)N(CC(=O)NCc2ccc(Cl)cc2)c2cccnc2)cc1 | > 1.45 | Ki [2]: > 1 µM |
| CCc1ccccc1N(CC(=O)NCc1ccc(C(F)(F)F)cc1)S(=O)(=O)c1ccc(C)cc1 | 0.209 |  |
| CCc1ccccc1N(CC(=O)NCc1ccc(OC)cc1)S(=O)(=O)c1ccc(C)cc1 | 0.0355 | Ki [2]: 0.0251 µM |
| CCc1ccccc1N(CC(=O)NCCc1ccc(OC)c(OC)c1)S(=O)(=O)c1cccc(C)c1 | 1.66 |  |
| COc1ccc(CCNC(=O)CN(c2ccc(F)cc2)S(=O)(=O)c2ccc(C)cc2)cc1OC | > 1.58 |  |
| COc1ccc(CCNC(=O)CN(c2ccccc2C)S(=O)(=O)c2ccc(C)cc2)cc1OC | 0.0389 |  |
| Cc1ccc(S(=O)(=O)N(CC(=O)NCc2ccc(Cl)cc2)c2cccc(C)n2)cc1 | > 1.45 | Ki [2]: > 1 µM |
| Cc1ccc(S(=O)(=O)N(CC(=O)NCCc2ccccc2)c2ccccc2C)cc1 | 1.35 |  |
| COc1ccc(CCNC(=O)CN(c2cccc(C)c2C)S(=O)(=O)c2ccc(C)cc2)cc1OC | 0.0129 |  |
| Cc1ccc(S(=O)(=O)N(CC(=O)NCc2ccc(Cl)cc2)c2ccnn2C)cc1 | 0.589 | Ki [2]: 0.398 µM |
| CNS(=O)(=O)c1cc(CCNC(=O)CN(c2ccccc2C)S(=O)(=O)c2ccc(C)cc2)ccc1O | 0.00372 |  |
| CCc1ccccc1N(CC(=O)NCCc1ccc(OC)c(OC)c1)S(=O)(=O)c1ccccc1C#N | > 3.16 |  |
| CCc1ccccc1N(CC(=O)NCc1ccc(Cl)cc1)S(=O)(=O)c1ccc(C)cc1 | 0.0115 | Ki [4]: 0.794 µM; Ratio pKi [5]: 100; IC50 [6]: > 10 µM; IC50 [7]: 4.17 µM; IC50 [8]: 31.6 µM; IC50 [9]: 6.31 µM; IC50 [10]: 2 µM; IC50 [11]: 100 µM; IC50 [12]: 0.251 µM; Ki [2]: 0.01 µM |
| COc1ccc(CCNC(=O)CN(c2ccccc2)S(=O)(=O)c2ccc(C)cc2)cc1OC | 0.589 |  |
| CCc1ccccc1N(CC(=O)NCCc1ccc(OC)c(OC)c1)S(=O)(=O)c1ccccc1Cl | 2 |  |
| CCc1ccccc1N(CC(=O)NCc1cccc(Cl)c1)S(=O)(=O)c1ccc(C)cc1 | 1.41 | Ki [2]: 0.251 µM |
| Cc1ccc(S(=O)(=O)N(CC(=O)NCc2ccc(Cl)cc2)c2ccc(C)nc2)cc1 | > 1.45 | Ki [2]: > 1 µM |
| Cc1ccc(S(=O)(=O)N(CC(=O)NCc2ccc(Cl)cc2)c2cccnc2C)cc1 | 0.676 | Ki [2]: 0.2 µM |
